Article PMC8963331 (Toxicological Sciences, 2022)
Where two headings read alike, the source gives them in different places. Marks after values point to notes of the source that are not given here.

What was measured:
[1] = Rabbit EFD study: maternal and fetal plasma toxicokinetics; assay type: in vivo
mouse colitis model = settings: ref Sandborn et al., 2020; cited from earlier work
humans = settings: QD, ref Sandborn et al., 2020, cited from earlier work
[2] = test system: JAK1, JAK2, JAK3, and TYK2; assay: Human cellular JAK IC50; assay type: cell-based; settings: corrected with human plasma protein binding of 85.4%
[3] = Exposure comparisons stated jointly for several nonclinical species; assay type: in vivo, rat, dog, rabbit
[4] = Rat EFD study: maternal and fetal plasma toxicokinetics; assay type: in vivo
[5] = test system: Crl:CD Sprague Dawley (SD) rats; assay: Rat 4-, 13-, 26-week repeat-dose general toxicity studies; assay type: in vivo
Summary of the method: (§1)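 Crl:CD Sprague Dawley rats, 7–8 weeks old at start, dosed daily by oral gavage (10 ml/kg) at 0 (vehicle), 30, 100 or 1000 mg/kg/day for 4, 13 or 26 weeks. n = 10/sex/group, plus 4-week dose-free recovery (n = 5/sex). Rats fasted overnight. Hematology, coagulation and clinical chemistry sampled at baseline, end of dosing and end of recovery. Sexes pooled; treated groups compared with vehicle; variance homogeneity by […] Levene test.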

[6] = as above; assay type: in vivo; settings: both, Sprague-Dawley (Crl:CD), rat, in vivo, oral
Summary of the method: as §1

[7] = Dog repeat-dose toxicity studies: plasma toxicokinetics; assay type: in vivo; settings: for Mean Cave: dog female, 10 mg/kg/day oral, last day of dosing
[8] = maternal rabbit, GD 19, 30 and 60 mg/kg/day
[9] = maternal rat, 30 and 100 mg/kg/day
[10] = maternal rat, GD 17, 1000 mg/kg/day
[11] = rat, 4 weeks, 1000 mg/kg/day, reversible
[12] = rat, 13 weeks, 1000 mg/kg/day, reversible
[13] = rat, 26 weeks, 1000 mg/kg/day, reversible

Structure (SMILES): Cc1cc(Nc2cc3ncccc3c(N[C@@H]3C[C@H]4CC[C@@H](C3)N4CCC#N)n2)n[nH]1 [izencitinib, Izencitinib]
- plasma Cave:protein-corrected JAK IC50 ratio ([1]; maternal rabbit, 10 mg/kg/day): < 1 ×
- plasma Cave:uncorrected JAK IC50 ratio ([1]; maternal rabbit, 10 mg/kg/day): < 1 ×
- Mean Cave ([1]; maternal rabbit, GD 7, 10 mg/kg/day oral): 0.365 ng/mL
- Mean Cave ([1]; maternal rabbit, GD 7, 30 mg/kg/day oral): 3.28 ng/mL
- Mean Cave ([1]; maternal rabbit, GD 7, 60 mg/kg/day oral): 21.8 ng/mL
- Mean Cave ([1]; maternal rabbit, GD 19, 10 mg/kg/day oral): 0.754 ng/mL
- plasma Cave:uncorrected JAK IC50 ratio ([1]; maternal rabbit, GD 19, 30 mg/kg/day): 1 ×
- Mean Cave ([1]; maternal rabbit, GD 19, 30 mg/kg/day oral): 18.7 ng/mL
- plasma Cave:uncorrected JAK IC50 ratio ([1]; maternal rabbit, GD 19, 60 mg/kg/day): 6 ×
- Mean Cave ([1]; maternal rabbit, GD 19, 60 mg/kg/day oral): 76.7 ng/mL
- plasma Cave:protein-corrected JAK IC50 ratios [1, 8]: < 1 ×
- time at supratherapeutic plasma levels [1, 8]: 6 to 9 h
- nonclinical:clinical AUC ratio at the NOAEL ([1]; rabbit EFD study, 60 mg/kg/day, vs human 300 mg QD): 33 fold
- fetal plasma concentrations, all other samples ([1]; rabbit fetuses, undetectable, limit of quantitation): < 1 ng/mL
- concentration at 3 h ([1]; rabbit, fetal plasma, oral, 60 mg/kg/day): 1.55 ng/mL
- JAK inhibitor-associated splenic natural killer (NK) cell reductions (mouse colitis model): spared
- dose up to which well tolerated (humans; phase 1b, ulcerative colitis patients): 270 mg
- dose up to which well tolerated (humans; phase 1 single ascending dose): 1000 mg
- human cellular JAK IC50 range, human plasma protein binding corrected [2]: 0.08718 to 0.5501 µg/mL
- nonclinical:clinical systemic exposure (AUC) ratio at the NOAEL dose ([3]; rat and dog general toxicity studies, each study, vs human 300 mg QD): 6- to 18 fold
- fetal exposure ([3]; rat and rabbit EFD studies): negligible
- maternal plasma Cave:JAK IC50 ratio ([3]; rat and rabbit EFD studies): 2–6 ×
- Cave:uncorrected IC50 ratio ([3]; rat and rabbit EFD, highest dose tested): ≥ 2 ×
- Cave:protein-corrected IC50 ratio [4, 9]: < 1 ×
- Cave:uncorrected IC50 ratio [4, 9]: < 1 ×
- Mean Cave ([4]; maternal rat, GD 6, 30 mg/kg/day oral): 0.613 ng/mL
- Mean Cave ([4]; maternal rat, GD 6, 100 mg/kg/day oral): 2.15 ng/mL
- Mean Cave ([4]; maternal rat, GD 6, 1000 mg/kg/day oral): 16.2 ng/mL
- Mean Cave ([4]; maternal rat, GD 17, 30 mg/kg/day oral): 0.663 ng/mL
- Mean Cave ([4]; maternal rat, GD 17, 100 mg/kg/day oral): 2.88 ng/mL
- plasma Cave:protein-corrected JAK IC50 ratio [4, 10]: < 1 ×
- plasma Cave:uncorrected JAK IC50 ratio [4, 10]: 2 ×
- time at supratherapeutic plasma levels [4, 10]: 12 to 15 h
- Mean Cave ([4]; maternal rat, GD 17, 1000 mg/kg/day oral): 23.8 ng/mL
- nonclinical:clinical AUC ratio at the NOAEL ([4]; rat EFD study, 1000 mg/kg/day, vs human 300 mg QD): 10 fold
- fetal plasma concentrations, all other samples ([4]; rat fetuses, below lower limit of quantitation): < 1 ng/mL
- concentration at 3 h ([4]; rat, fetal plasma, oral, 1000 mg/kg/day): 1.18 ng/mL
- organ weights and microscopic findings in male reproductive tissues ([5]; rat repeat-dose studies, up to highest tested doses): no microscopic findings
- effects on lipid levels ([5]; rat repeat-dose toxicity studies, any dose): no effects
- spleen weight, change ([5]; rat, 100 mg/kg/day): 0.87 ×
- spleen weight, change ([5]; rat, 1000 mg/kg/day): 0.78–0.86 ×
- no observed adverse effect level ([5]; rat, 4 weeks): 1000^c mg/kg/day
- platelet counts, change ([5]; rat, 4 weeks, 100 mg/kg/day, reversible): 1.1 ×
- lymphocyte counts, change [5, 11]: 0.64 ×
- platelet counts, change [5, 11]: 1.2 ×
- white blood cell counts, change [5, 11]: 0.66 ×
- changes in red blood cell parameters ([5]; rat, 4 weeks, any dose): No changes
- no observed adverse effect level ([5]; rat, 13 weeks): 1000^c mg/kg/day
- lymphocyte counts, change ([5]; rat, 13 weeks, 100 mg/kg/day, reversible): 0.78 ×
- hemoglobin levels, change ([5]; rat, 13 weeks, 1000 mg/kg/day, end of dosing): 0.97 ×
- hemoglobin levels, change ([5]; rat, 13 weeks, 1000 mg/kg/day, end of recovery period): 0.95 ×
- lymphocyte counts, change [5, 12]: 0.64 ×
- platelet counts, change [5, 12]: 1.2 ×
- red blood cell counts, change [5, 12]: 0.96 ×
- white blood cell counts, change [5, 12]: 0.74 ×
- platelet counts, change ([5]; rat, 26 weeks, 1000 mg/kg/day): 1.1 ×
- white blood cell counts, change ([5]; rat, 26 weeks, 1000 mg/kg/day): 0.68 ×
- incidence of minimally decreased lymphoid cellularity, females [5, 13]: 1 of 10
- incidence of minimally decreased lymphoid cellularity, males [5, 13]: 4 of 10
- hemoglobin levels, change ([5]; rat, 26 weeks, all dose levels): 0.95 ×
- effects on food consumption, ophthalmic evaluations, clinical chemistry, urinalysis ([5]; rat, all repeat-dose studies): no effects
- changes in reticulocyte levels ([5]; rat, any dose, 3 studies): No changes
- effects on neutrophils ([5]; rat, any dose, 3 studies): No izencitinib-related effects
- changes in coagulation parameters ([5]; rat, any dose, all 3 studies): no changes
- other changes in organ weights or microscopic effects, including GI tissues ([5]; rat, up to 1000 mg/kg/day, all studies): No other changes
- tolerability ([5]; rat, up to highest tested dose 1000 mg/kg/day, 4-, 13-, 26-week studies): well-tolerated
- NOAEL at 26 weeks [6]: 1000 mg/kg/day
- nonclinical:clinical systemic AUC margin at the NOAEL ([7]; dog 39-week study, 30 mg/kg/day, vs human 300 mg QD): 8 fold
- Mean Cave ([7]; 4 weeks): 1.90 ng/mL
- Mean Cave ([7]; 13 weeks): 1.53 ng/mL
